Measured values reported in ChEMBL document CHEMBL3392964, “Design, synthesis, and evaluation of novel imidazo[1,2-a][1,3,5]triazines and their derivatives as focal adhesion kinase inhibitors with antitumor activity” (J Med Chem, 2015).
Active and inactive are the calls of the source. The calls are words filed in the database; no cut-off is given here.

Key:
[1] = molecular target: T1, Focal adhesion kinase 1 (Homo sapiens, UniProt Q05397); assay: Inhibition of FAK phosphorylation at tyrosine 397 in human U87MG cells at 0.1 to 10 uM after 48 hrs by FACEFAK ELISA; format: cell-based; settings: U-87MG ATCC
Summary of the method: (§1)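 Cells were grown in DMEM with 10% FBS, seeded at 3 × 10^3 per well and treated for 48 h at 0.1, 1 and 10 μM. They were then fixed in 4% formaldehyde and probed with anti-phospho-Tyr397 FAK or total-FAK antibody plus an HRP secondary, read at 450 nm. Signal was normalised to total FAK and to crystal-violet cell number (595 nm). Values are fold decrease versus control, mean of triplicate readings from three independent experiments.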

[2] = molecular target: T1, Focal adhesion kinase 1; assay: Inhibition of FAK phosphorylation at tyrosine 397 in human HCT116 cells at 0.1 to 10 uM after 48 hrs by FACEFAK ELISA; format: cell-based; settings: HCT-116; summary of the method: as §1
[3] = molecular target: T1, Focal adhesion kinase 1; assay: Inhibition of FAK phosphorylation at tyrosine 397 in human MDA-MB-231 cells at 0.1 to 10 uM after 48 hrs by FACEFAK ELISA; format: cell-based; summary of the method: as §1
[4] = molecular target: T1, Focal adhesion kinase 1; assay: Inhibition of FAK phosphorylation at tyrosine 397 in human PC3 cells at 0.1 to 10 uM after 48 hrs by FACEFAK ELISA; format: cell-based; settings: PC-3; summary of the method: as §1
[5] = Antiproliferative activity against human U87MG cells after 48 hrs by WST-1 assay; format: functional, cell-based, U-87MG ATCC; settings: U-87 MG
Summary of the method: (§2)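 Exponentially growing cells in DMEM/10% FBS seeded at 5 × 10^3 per well, left overnight, then exposed 48 h to compounds diluted from DMSO; WST-1 added for 2 h, absorbance at 450 nm (reference 620 nm); viability as ratio to DMSO controls; three independent experiments, triplicate points; IC50 by nonlinear regression (log inhibitor vs normalized response, variable slope).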

[6] = Antiproliferative activity against human HCT116 cells after 48 hrs by WST-1 assay; format: functional, cell-based; settings: HCT-116, 48 h; summary of the method: as §2
[7] = test system: MDA-MB-231; assay: Antiproliferative activity against human MDA-MB-231 cells after 48 hrs by WST-1 assay; format: functional, cell-based; settings: MDA-MB-231, 48 h; summary of the method: as §2
[8] = Antiproliferative activity against human PC3 cells after 48 hrs by WST-1 assay; format: functional, cell-based; settings: PC-3, 48 h; summary of the method: as §2
[9] = (§3) Inhibition of colony formation in human U87MG cells after 2 weeks by crystal violet staining-based assay; format: functional, cell-based, U-87MG ATCC; settings: U-87 MG, 336 h
Summary of the method: (§4)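 Seeding: 250 cells per well for HCT-116, 300 for U87MG, MDA-MB-231 and PC-3; incubated overnight, then exposed to a range of concentrations for 2 weeks. Fixed in 4% paraformaldehyde 30 min at room temperature, stained with 0.1% crystal violet. Colonies over 50 cells counted; colony formation rate calculated; IC50 by nonlinear regression.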

[10] = test system: U-87MG ATCC; assay: as §3; format: functional, cell-based; summary of the method: as §4
[11] = (§5) Inhibition of colony formation in human HCT116 cells after 2 weeks by crystal violet staining-based assay; format: functional, cell-based; settings: HCT-116, 336 h; summary of the method: as §4
[12] = test system: HCT-116; assay: as §5; format: functional, cell-based; summary of the method: as §4
[13] = test system: MDA-MB-231; assay: Inhibition of colony formation in human MDA-MB-231 cells after 2 weeks by crystal violet staining-based assay; format: functional, cell-based; summary of the method: as §4
[14] = (§6) Inhibition of colony formation in human PC3 cells after 2 weeks by crystal violet staining-based assay; format: functional, cell-based; settings: PC-3, 336 h; summary of the method: as §4
[15] = test system: PC-3; assay: as §6; format: functional, cell-based; summary of the method: as §4
[16] = test system: U-87 MG; assay: Induction of apoptosis in human U87MG cells assessed as early apoptotic cells at 1 uM after 24 hrs by Annexin V-PE/7-AAD staining-based FACS analysis (reference value: 0.691%); format: functional, U-87MG ATCC
[17] = test system: U-87 MG; assay: Induction of apoptosis in human U87MG cells assessed as late apoptotic cells at 1 uM after 24 hrs by Annexin V-PE/7-AAD staining-based FACS analysis (reference value: 1.59%); format: functional, U-87MG ATCC
[18] = test system: U-87 MG; assay: Induction of apoptosis in human U87MG cells assessed as necrotic cells at 1 uM after 24 hrs by Annexin V-PE/7-AAD staining-based FACS analysis (reference value: 1.06%); format: functional, U-87MG ATCC
[19] = test system: U-87 MG; assay: Induction of apoptosis in human U87MG cells assessed as viable cells at 1 uM after 24 hrs by Annexin V-PE/7-AAD staining-based FACS analysis (reference value: 96.7%); format: functional, U-87MG ATCC; settings: read-out: Activity
[20] = test system: HCT-116; assay: Induction of apoptosis in human HCT116 cells assessed as early apoptotic cells at 0.3 uM after 24 hrs by Annexin V-PE/7-AAD staining-based FACS analysis (reference value: 4.68%); format: functional
[21] = test system: HCT-116; assay: Induction of apoptosis in human HCT116 cells assessed as late apoptotic cells at 0.3 uM after 24 hrs by Annexin V-PE/7-AAD staining-based FACS analysis (reference value: 1.22%); format: functional
[22] = test system: HCT-116; assay: Induction of apoptosis in human HCT116 cells assessed as necrotic cells at 0.3 uM after 24 hrs by Annexin V-PE/7-AAD staining-based FACS analysis (reference value: 0.885%); format: functional
[23] = test system: HCT-116; assay: Induction of apoptosis in human HCT116 cells assessed as viable cells at 0.3 uM after 24 hrs by Annexin V-PE/7-AAD staining-based FACS analysis (reference value: 93.2%); format: functional; settings: HCT-116, 24 h, read-out: Activity
[24] = test system: HCT-116; assay: Induction of apoptosis in human HCT116 cells assessed as apoptotic cells at 0.3 uM after 24 hrs by Annexin V-PE/7-AAD staining-based FACS analysis relative to control; format: functional
[25] = test system: HCT-116; assay: Induction of apoptosis in human HCT116 cells at < 0.3 uM after 24 hrs by Annexin V-PE/7-AAD staining-based FACS analysis; format: functional, cell-based
[26] = Cell cycle arrest in human U87MG cells assessed as accumulation at G0/G1 phase at 1 uM after 24 hrs by propidium iodide staining-based flow cytometry (reference value: 61.7%); format: functional; settings: U-87MG ATCC
Summary of the method: (§7)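 Cells plated at 10^5 per well, left overnight, then exposed 24 h to compound or vehicle; stained 15 min at 37 °C with propidium iodide/Triton buffer; DNA content by flow cytometry, phase distribution fitted by Dean–Jett–Fox; HCT-116 at 0.3–0.5 μM, U87-MG at 0.3–3 μM; significance by unpaired Student's t test; one representative experiment.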

[27] = Cell cycle arrest in human U87MG cells assessed as accumulation at S phase at 1 uM after 24 hrs by propidium iodide staining-based flow cytometry (reference value: 16%); format: functional; settings: U-87MG ATCC; summary of the method: as §7
[28] = Cell cycle arrest in human U87MG cells assessed as accumulation at G2/M phase at 1 uM after 24 hrs by propidium iodide staining-based flow cytometry (reference value: 20%); format: functional; settings: U-87MG ATCC; summary of the method: as §7
[29] = Cell cycle arrest in human HCT116 cells assessed as accumulation at G0/G1 phase at 0.3 uM after 24 hrs by propidium iodide staining-based flow cytometry (reference value: 63.8%); format: functional; settings: HCT-116; summary of the method: as §7
[30] = Cell cycle arrest in human HCT116 cells assessed as accumulation at S phase at 0.3 uM after 24 hrs by propidium iodide staining-based flow cytometry (reference value: 17.7%); format: functional; settings: HCT-116; summary of the method: as §7
[31] = Cell cycle arrest in human HCT116 cells assessed as accumulation at G2/M phase at 0.3 uM after 24 hrs by propidium iodide staining-based flow cytometry (reference value: 14.6%); format: functional; settings: HCT-116; summary of the method: as §7
[32] = Cell cycle arrest in human U87MG cells at < 1 uM after 24 hrs by propidium iodide staining-based flow cytometry; format: functional; settings: U-87MG ATCC; summary of the method: as §7
[33] = Cell cycle arrest in human HCT116 cells at < 0.3 uM after 24 hrs by propidium iodide staining-based flow cytometry; format: functional; settings: HCT-116; summary of the method: as §7
[34] = test system: U-87 MG; assay: Reduction of cell adherence in human U87MG cells at 1 uM after 30 mins by toluidine blue staining-based […]; format: functional, U-87MG ATCC; parameters: scale not given: the % may be the effect or the level left
Summary of the method: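 U87-MG cells grown in 10% serum, trypsinised, diluted to 100 000 cells/mL in 10% serum medium, then treated 30 min with compound or DMSO. 20 000 cells per well allowed to attach 1 h. Fixed in 4% paraformaldehyde 30 min, stained with 0.1% toluidine blue in 4% PFA 30 min, washed, OD read at 620 nm for attached cells.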

[35] = Antimigratory activity in human U87MG cells at 1 uM […] by transwell membrane assay; format: functional, U-87MG ATCC
[36] = test system: U-87MG ATCC; assay: Antimigratory activity in human U87MG cells after 30 mins by boyden chamber assay; format: functional, cell-based

T1 sequence (Q05397 2-1052 limits assumed): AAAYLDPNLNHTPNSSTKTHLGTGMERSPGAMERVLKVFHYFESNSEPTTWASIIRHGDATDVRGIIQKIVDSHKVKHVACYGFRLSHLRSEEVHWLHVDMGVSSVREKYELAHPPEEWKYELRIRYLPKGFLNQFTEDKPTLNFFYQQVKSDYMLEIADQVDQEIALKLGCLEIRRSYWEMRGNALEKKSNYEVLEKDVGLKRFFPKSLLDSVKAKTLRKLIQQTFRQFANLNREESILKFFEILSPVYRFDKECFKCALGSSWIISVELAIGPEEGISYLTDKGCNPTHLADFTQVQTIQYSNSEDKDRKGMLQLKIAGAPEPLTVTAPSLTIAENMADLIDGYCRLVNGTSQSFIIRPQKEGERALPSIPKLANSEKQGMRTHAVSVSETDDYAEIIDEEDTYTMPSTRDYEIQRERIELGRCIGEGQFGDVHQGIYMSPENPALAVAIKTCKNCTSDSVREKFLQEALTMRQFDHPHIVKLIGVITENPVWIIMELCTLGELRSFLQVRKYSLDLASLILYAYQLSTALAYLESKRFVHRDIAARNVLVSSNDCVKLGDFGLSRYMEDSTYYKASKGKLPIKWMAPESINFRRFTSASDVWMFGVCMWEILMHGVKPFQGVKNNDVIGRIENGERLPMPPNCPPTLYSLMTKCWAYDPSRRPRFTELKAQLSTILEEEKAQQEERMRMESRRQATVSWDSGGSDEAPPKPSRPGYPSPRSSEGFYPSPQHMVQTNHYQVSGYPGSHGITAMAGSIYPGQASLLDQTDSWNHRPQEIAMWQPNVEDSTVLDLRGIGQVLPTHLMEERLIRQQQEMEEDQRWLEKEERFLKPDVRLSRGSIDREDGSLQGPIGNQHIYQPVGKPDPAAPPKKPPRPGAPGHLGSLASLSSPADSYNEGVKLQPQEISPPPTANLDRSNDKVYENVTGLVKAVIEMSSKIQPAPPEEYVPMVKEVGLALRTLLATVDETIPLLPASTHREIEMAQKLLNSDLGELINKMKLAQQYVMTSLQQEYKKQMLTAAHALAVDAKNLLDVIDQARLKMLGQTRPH

With `CNC(=O)c1ccccc1Nc1nc(Nc2ccc(N3CCOCC3)cc2OC)ncc1Cl` the inhibition [1] was “Active”, the inhibition [2] was “Active” and the inhibition [3] was “Active”. The inhibition [4] was “Active”, the IC50 [5] was 1200 nM and the IC50 [6] was 400 nM. For the same molecule, the IC50 [7] was 2800 nM, the IC50 [8] was 1600 nM and the IC50 [9] was 190 nM. The inhibition [10] was “Dose-dependent effect”, the IC50 [11] was 230 nM and the inhibition [12] was “Dose-dependent effect”. The inhibition [13] was “Dose-dependent effect”, the IC50 ([13]; MDA-MB-231, 336 h) was 1900 nM and the IC50 [14] was 260 nM. For the same molecule, the inhibition [15] was “Dose-dependent effect”, the Activity [16] was 3.12% and the Activity [17] was 0.596%. It also gave an Activity [18] of 0.9%, a viability at 1 µM [19] of 95.4% and an Activity [20] of 12.3%. The Activity [21] was 32%, the Activity [22] was 13.1% and the viability at 0.3 µM [23] was 42.7%. For the same molecule, the Activity [24] was 41.8%, the Activity [25] was “Active” and the Activity [26] was 49.9%. For the same molecule, the Activity [27] was 7.11%, the Activity [28] was 40.8% and the Activity [29] was 31.3%. For the same molecule, the Activity [30] was 10.4%, the Activity [31] was 54.4% and the Activity [32] was “Active”. For the same molecule, the Activity [33] was “Active”, the Activity [34] was 36% and the Activity [35] was 25.5%. The Activity [36] was “Dose-dependent effect”.
